Data on six compounds can be found in ChEMBL document CHEMBL1145857, “Toward tissue-selective pancreatic B-cells KATP channel openers belonging to 3-alkylamino-7-halo-4H-1,2,4-benzothiadiazine 1,1-dioxides” (J Med Chem, 2003).

Series [1] is filed under the species Rattus norvegicus. Briefly: Estimated selectivity ratio of ED50 and IC50 in rat was calculated. The class given is functional.
For series [2], the species on record is Rattus norvegicus. Briefly: Percent inhibition of residual insulin release from rat pancreatic islets in the presence of 16.7 mM glucose at 10 uM concentration. The format is functional. In short, it runs like this:
(§1)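 Islets isolated by collagenase from fed Wistar rats (180–220 g); groups of 10 islets preincubated 30 min at 37 °C in bicarbonate salt medium with 2.8 mM glucose and 0.5% dialyzed albumin under O2/CO2 95:5, then incubated 90 min at 37 °C with 16.7 mM glucose plus drug. Insulin measured by radioimmunoassay against rat insulin standard; residual release as % of drug-free 16.7 mM glucose control; IC50 estimated.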

Series [3] is filed under the species Rattus norvegicus. Briefly: Effective dose required for relaxation of the 30 mM KCl-induced contraction of rat aortic rings. The class given is functional. As to conditions: Aorta, read-out: ED50 (the source's name). The method in brief:
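Endothelium-denuded transverse aortic rings (3–4 mm) from fed Wistar rats (180–220 g); isometric tension by force transducer. After 60 min equilibration, contracted with 30 mM KCl; once stable, drug added cumulatively to maximal relaxation or 0.3 mM. Relaxation as % of KCl contraction; ED50 (50% inhibition of KCl plateau) from dose–response curves; mean ± SEM (n).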

For series [4], the species on record is Rattus norvegicus. Nature of the series: Percent inhibition of residual insulin release from rat pancreatic islets in the presence of 16.7 mM glucose at 50 uM concentration. The class given is functional. In short, it runs like this:
as §1

The species named for series [5] is Rattus norvegicus. Nature of the series: Percent inhibition of residual insulin release from rat pancreatic islets in the presence of 16.7 mM glucose at 1 uM concentration. The format is functional. The method in brief: as §1
The species named for series [6] is Rattus norvegicus. Briefly: Concentration required to inhibit insulin release in rat. The format is functional.
Series [7] is described as follows: pKa value determined at 20 °C.
The species entered for series [8] is Rattus norvegicus. Briefly: Percent inhibition of residual insulin release from rat pancreatic islets in the presence of 16.7mM glucose at 0.1 uM concentration. The format is functional. The method in brief:
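Islets isolated by collagenase from fed Wistar rats (180–220 g). Groups of 10 islets preincubated 30 min at 37 °C in bicarbonate salt medium with 2.8 mM glucose, 0.5% dialyzed albumin, gassed O2/CO2 95:5. Then incubated 90 min at 37 °C with 16.7 mM glucose plus drug. Insulin measured by radioimmunoassay against rat insulin; expressed as % of drug-free 16.7 mM glucose control; mean ± SEM (n).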

Each structure is given as a SMILES string.

With `O=S1(=O)NC(NC2CCC2)=Nc2ccc(F)cc21`, in the series filed under Rattus norvegicus [1], the Selectivity was 55. For the same compound, the RIS is given as 7.8% in the series listed under Rattus norvegicus [2], 5.9% in the series listed under Rattus norvegicus [4] and 58.2% in the series listed under Rattus norvegicus [5]. Further, in the series listed under Rattus norvegicus [3], the EC50 was 71800 nM. Besides, it took 1300 nM to reach half-maximal inhibition in the series listed under Rattus norvegicus [6] (IC50).

Consider `CC(C)NC1=NS(=O)(=O)c2cc(Cl)ccc2N1`, for which the Selectivity in the series listed under Rattus norvegicus [1] is reported as 52. Also, the RIS turned out to be 4.9% in the series filed under Rattus norvegicus [2] and 5.7% in the series listed under Rattus norvegicus [4]. Also, the EC50 in the series listed under Rattus norvegicus [3] was 36300 nM. Also, in series [7], the pKa is 9.51.

Turning to `CC(C)NC1=NS(=O)(=O)c2cc(I)ccc2N1`, in the series filed under Rattus norvegicus [1], the Selectivity is listed as 3.7. For the same compound, the RIS in the series listed under Rattus norvegicus [2] is listed as 9.6%; in the series listed under Rattus norvegicus [8], 99.2%; in the series listed under Rattus norvegicus [4], 5.6%; in the series listed under Rattus norvegicus [5] it was 74.8%. In addition, in the series listed under Rattus norvegicus [3], the EC50 turned out to be 7700 nM. In series [7], this compound came in with a pKa of 9.28. In the series filed under Rattus norvegicus [6], this compound had an IC50 of 2100 nM.

As to `CNC1=NS(=O)(=O)c2cc(Cl)ccc2N1`, the Selectivity in the series listed under Rattus norvegicus [1] is on record as 129. For the same compound, the RIS in the series listed under Rattus norvegicus [2] came out at 4.4%; in the series filed under Rattus norvegicus [4], 2.4%; in the series listed under Rattus norvegicus [5], 55.1%. Further, the EC50 in the series filed under Rattus norvegicus [3] was 142000 nM. Moreover, in the series filed under Rattus norvegicus [6], the IC50 was found to be 1100 nM.

For the compound `CC(C)NC1=NS(=O)(=O)c2cc(F)ccc2N1`, the Selectivity in the series filed under Rattus norvegicus [1] is 54. Further, the RIS in the series listed under Rattus norvegicus [2] is 3.7%; in the series filed under Rattus norvegicus [4] it was 3.3%. For the same compound, the pKa in series [7] worked out at 9.63. For the same compound, the IC50 in the series listed under Rattus norvegicus [6] amounted to 800 nM.

Regarding `CC(C)NC1=NS(=O)(=O)c2cc(Br)ccc2N1`, the Selectivity in the series filed under Rattus norvegicus [1] is recorded as 9.6. Moreover, the RIS in the series filed under Rattus norvegicus [2] came to 8.1%; in the series listed under Rattus norvegicus [8], 91%; in the series listed under Rattus norvegicus [4] it was 6.7%. In addition, the pKa in series [7] was determined as 9.41. Also, the IC50 in the series listed under Rattus norvegicus [6] amounted to 500 nM.
